# Efflux pump mplx – inhibitors of Candida efflux pumps in yeast, primary screen, S. cerevisiae, Nile Red, multiplex; S. cerevisiae Candida pump triplex; inhibition, % at 10 µM; hit rate 0.44% among 330,000; AID 485275, 2010;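 active means plate passing quality check with inhibition over a set limit, or well fluorescence over plate mean plus 4 SD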;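 further: Nile Red retained in pooled yeast measured as flow cytometry median fluorescence; 0% = buffer negative control and 100% = Enniatin B positive control; higher means more Nile Red kept so more efflux inhibition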
# AI-2 QS mod – Vibrio harveyi AI-2 quorum sensing modulators, primary screen, JMH597 strain, luminescence/OD600 ratio; Vibrio harveyi JMH597 AI-2 luminescence/OD600 ratio, 9 h; active compounds read low; strain lacks LuxN and CqsS sensors; 0 = neutral-control median; activity change, % at 7.5 µM; hit rate 0.4% among 300,000; in the data active means activity change below about -75%, passing the limit was not always enough; inconclusive means no clear call, values can overlap the other calls;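 further: luminescence divided by OD600 gain over 9 h not by final OD600 alone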
# PolyA inhibitor – polyadenylation inhibitors in yeast reporter cells, primary screen, luminescence, S. cerevisiae; S. cerevisiae SKY197-pL101 polyadenylation reporter, beta-gal luminescence; efflux-impaired pdr1/pdr3 knockout yeast; score 100 = 6 SD above DMSO; hit rate 0.02% among 300,000; activity score, % at 12 µM;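 active means lowest replicate activity score at least 50, where 100 means six control SD above control mean; inconclusive means lowest score under 50 but half or more replicates reach 50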;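 further: yeast exposed to compound for 9 h at 30 °C; higher score means more reporter readthrough which indicates perturbed polyadenylation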
# HDAC3 inhib – HDAC3 deacetylase inhibitors, primary screen, biochemical, fluorescence, cell-free homogeneous | Histone deacetylase 3 (Homo sapiens), O15379 | recombinant HDAC3, fluorogenic peptide/trypsin coupled | inhibition, % at 8.3 µM | hit rate 0.15% among 320,000; in the data active means inhibition above about 26%, passing the limit was not always enough; inconclusive means no clear call, values can overlap the other calls
# Target sequence (O15379 whole entry, looked up): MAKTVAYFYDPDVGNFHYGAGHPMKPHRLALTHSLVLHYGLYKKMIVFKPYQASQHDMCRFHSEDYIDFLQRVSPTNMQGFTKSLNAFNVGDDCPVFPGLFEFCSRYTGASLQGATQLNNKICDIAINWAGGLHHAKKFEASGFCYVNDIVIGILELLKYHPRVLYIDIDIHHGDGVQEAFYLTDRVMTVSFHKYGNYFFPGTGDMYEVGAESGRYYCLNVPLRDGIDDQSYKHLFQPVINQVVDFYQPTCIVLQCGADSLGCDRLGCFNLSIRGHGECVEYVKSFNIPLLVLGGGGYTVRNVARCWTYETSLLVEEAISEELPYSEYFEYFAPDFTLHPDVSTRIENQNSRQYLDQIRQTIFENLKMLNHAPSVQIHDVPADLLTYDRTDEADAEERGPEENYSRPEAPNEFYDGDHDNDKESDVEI
# T cruzi repl – inhibitors of intracellular T. cruzi growth, primary screen, luminescence, NIH3T3 host cells | T. cruzi beta-gal in NIH3T3, 90 h | inhibition, % (concentration not given with the values) | hit rate 1.4% among 300,000 | AID 1885, 2009;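 active means mean inhibition across valid replicates above about 55%, limit read from the data; inconclusive means mean below that limit but half or more replicates reach it; inactive means mean below it, under half of replicates reach it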;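 further: signal also drops with host cell toxicity which is not excluded here; 0% = plate median of DMSO wells and 100% = zero luminescence signal; higher percent means less beta-gal luminescence so fewer parasites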
#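 System: NIH/3T3 fibroblasts plus reporter T. cruzi. Medium: DMEM plus 2% FBS. Probe or stimulus: 5000 reporter trypomastigotes per well. Compound: single 50 nL compound addition per well in DMSO. Incubation: co-culture of at least 90 h after 3 h attachment. Detection: GalScreen β-gal luminescence, detergent lysis, 60 min. Evaluation: parasite load inhibition, %.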
# Cmpd fluor yeast – flagged as fluorescent in efflux inhibitor counter-screen; fluorescence ratio to DMSO, % at 10 µM; shares compounds with Efflux pump mplx; S. cerevisiae AD/pABC3, compound fluorescence, flow cytometry; hit rate 4% among 1,700;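 active means fluorescence ratio to DMSO above its plate's cutoff, the plate mean ratio plus 5 SD, cut at about 210% in these data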;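 further: unstained yeast with no Nile Red so the signal is compound autofluorescence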
# Mdr1 pump inh – inhibitors of Candida albicans Mdr1 efflux, confirmation, flow cytometry, singleplex, Cherry Pick1 set. shares compounds with Efflux pump mplx. S. cerevisiae AD/CaMDR1, Nile Red efflux. inhibition, % at 10 µM. hit rate 1% among 1,700. AID 588518, 2011; in the data active means inhibition above about 26%;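 further: 0% = DMSO vehicle and 100% = reference inhibitor; higher means more Nile Red retained so more efflux inhibition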
# CaCdr2 efflux inh – inhibitors of Candida albicans Cdr2 efflux pump, confirmation, S. cerevisiae AD/CaCDR2, flow cytometry, cherry pick 1, singleplex; shares compounds with Efflux pump mplx; Nile Red retention; Nile Red retention ratio vs DMSO, % at 10 µM; hit rate 4% among 1,700; AID 588520, 2011; in the data active means Nile Red retention ratio vs DMSO above about 190%;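 further: higher ratio means more blocking of Cdr2 efflux of the dye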
# CaCdr1 efflux inh – inhibitors of Candida albicans Cdr1 efflux pump, confirmation, S. cerevisiae AD/CaCDR1, flow cytometry, cherry pick 1, singleplex | shares compounds with Efflux pump mplx | inhibition, % at 10 µM | Nile Red efflux | AID 588522, 2011 | hit rate 1% among 1,700;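 active means inhibition above the screen-wide mean plus twice its standard deviation, cut at about 32% in these data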
# * hit, by the source's call; ? = inconclusive; / = not tested or not shown. Only some compounds are listed: those with a hit (about 2.2% of all), similar ones and a draw of the others.
SMILES,Efflux pump mplx,AI-2 QS mod,PolyA inhibitor,HDAC3 inhib,T cruzi repl,Cmpd fluor yeast,Mdr1 pump inh,CaCdr2 efflux inh,CaCdr1 efflux inh
CC1=C(C)C(c2ccccc2)NC(=S)N1 (configuration not stated),5.5*,-1.6,-12.2,8.1,-7.7,103.4,-0.1,104.2,0.1
COc1ccc(/C=c2\s/c(=C(/C#N)C(=O)NCc3ccco3)n(-c3ccccc3)c2=O)cc1,0.7*,-6.0,-12.2,-2.2,-4.3,105.8,0.1,107.2,0.1
O=Cc1cn(CC(=O)Nc2ccc3c(c2)OCO3)c2ccccc12,1.1*,24.1,-7.5,-2.2,-27.3,104.0,-0.1,109.4,0.1
Cc1cccc(Nc2nc(N3CCCCC3)nc(N3CCCCC3)n2)c1,0.0,12.0,-1.2,5.5,29.4,/,/,/,/
O=C(NCC(c1ccccc1Cl)N1CCCC1)C1CCN(C(=O)Nc2ccccc2)CC1 (configuration not stated),-0.1,/,/,-2.9,/,/,/,/,/
COc1ccc(CC(=O)O/N=C(\N)c2ccccc2)cc1OC,0.0,-68.3,13.8,-6.7,-13.4,107.9,-0.2,97.5,0.0
N#Cc1cc(Cl)c(N2CCOCC2)cc1C#N,-0.1,8.5,16.0,2.4,-15.0,/,/,/,/
CCCCCCCCCCC[N+](C)(C)CC/C=C1/c2ccccc2Sc2ccc(Cl)cc21,1.8*,-144.7*,4.6,32.4*,51.1,146.5,1.1,259.7*,0.4
COc1ccc(/C(N)=N/OC(=O)Cc2cccs2)cc1OC,6.7*,25.7,-4.0,7.7,5.0,98.6,-0.2,86.7,-0.2
O=c1[nH]c(C2CCN(S(=O)(=O)c3ccc4c(c3)OCCO4)CC2)nc2c1nnn2Cc1ccccc1F,1.0*,10.3,-15.2,-1.4,33.5,110.0,0.5,120.8,0.3
COc1nc(N/N=C/c2ccc(-c3ccccc3[N+](=O)[O-])o2)nc(N2CCOCC2)n1,16.4*,31.1,-6.2,6.5,-11.7,135.2,0.3,91.4,0.6
C=CCn1c(SCc2cc(=O)n3ccsc3n2)nc2cc(Cl)ccc2c1=O,0.0,43.8,-17.0,3.3,14.6,/,/,/,/
CC(=O)NCc1ccc(C(=O)COC(=O)COc2ccc(Cl)c(C)c2)s1,-0.1,/,/,-3.5,/,/,/,/,/
N#C/C(=C/c1ccncc1)c1nc2ccccc2s1,0.0,26.1,-8.3,1.7,20.0,102.5,-0.1,101.7,0.1
COc1cccc(N/C=C/C(=O)c2ccc(Cl)cc2)c1,-0.2,17.9,-27.5,9.3,2.6,/,/,/,/
C#CCOCCOCCOCCNc1nc(N2CCN(C(=O)CCCCCCCCCCNC(=O)[C@H](CCCCN)n3cc(CCCC(=O)O)nn3)CC2)nc(N2CCN(C(=O)CCCCCCCCCCNC(=O)[C@H](CCCN=C(N)N)n3cc(C[C@@H](C)CC)nn3)CC2)n1,0.1,-22.0,1.3,19.9,50.0,/,/,/,/
Cc1ccc(S(=O)(=O)Nc2ccccc2C(=O)N2CCCCC2)cc1,-0.1,5.2,3.9,6.0,0.7,/,/,/,/
CN(C)S(=O)(=O)c1ccc(N2CCCC2)c(C(=O)NCC2COc3ccccc3O2)c1 (configuration not stated),0.0,17.1,-2.4,/,2.3,/,/,/,/
COc1ccccc1NC(=O)CNc1ccc(F)c(Cl)c1,13.9*,17.8,8.3,1.1,-2.0,113.2,0.1,114.4,0.0
CCOc1ccc(NC(=O)CN(C)C(=O)c2ccccc2CCc2ccccc2)cc1OCC,0.1,21.8,-6.9,6.3,3.7,/,/,/,/
N#C/C(=C/c1ccc(-c2ccc(Br)cc2)o1)C(=O)NC1CCCCC1,1.7*,5.6,-1.7,3.2,8.7,128.1,0.3,136.9,0.5
O=C(O)CC(C(=O)O)N1C(=O)/C(=C/c2ccc(-c3nc4ccccc4s3)o2)SC1=S (configuration not stated),-0.1,5.4,0.7,16.3,-3.6,101.2,-0.2,107.2,0.0
O=c1c2ccccc2nc(SCc2ccc([N+](=O)[O-])cc2)n1-c1ccc(Cl)cc1,0.1,11.8,-1.1,/,23.2,/,/,/,/
O=C(NC1CCCc2ccccc21)c1cccc(S(=O)(=O)N2CCN(c3ccccc3)CC2)c1 (configuration not stated),1.9*,0.9,21.6,1.6,27.2,113.2,0.5,114.4,0.5
O=C(O)Cc1ccc(NC(=O)c2ccc(NC(=O)c3ccco3)cc2)cc1,10.6*,21.6,9.2,-3.3,3.3,106.8,-0.3,99.6,0.1
SMILES,Efflux pump mplx,AI-2 QS mod,PolyA inhibitor,HDAC3 inhib,T cruzi repl,Cmpd fluor yeast,Mdr1 pump inh,CaCdr2 efflux inh,CaCdr1 efflux inh
CCn1c(SCC(=O)c2ccc(C)cc2)nnc1-c1ccncc1,8.2*,7.7,13.6,-6.1,2.4,114.3,0.1,114.4,0.0
CCOc1ccc(/C=N/NC(=O)c2ccccc2O)cc1CN1CC2CC(C1)c1cccc(=O)n1C2 (configuration not stated),0.8*,/,/,-7.9,/,85.5,-0.3,103.8,-0.2
CN(C)c1ccc([C@@H]2[C@@H]([N+](=O)[O-])[C@H]3C=Cc4ccccc4N3[C@H]2C(=O)c2ccc(Cl)cc2)cc1,0.3,/,/,5.8,/,/,/,/,/
Cc1cccc(C)c1NC(=O)Cn1nc(C)n2cccc2c1=O,0.1,-7.6,-14.7,-2.9,-7.1,/,/,/,/
Cc1sc2nc(CSCC(=O)NC3(C#N)CCCCC3)[nH]c(=O)c2c1C,0.3,/,/,-0.4,/,/,/,/,/
COc1ccc(C2C(C#N)=C(N)N(c3ccccc3C#N)C3=C2C(=O)CCC3)cc1CN1CCCC1 (configuration not stated),9.6*,6.6,-3.6,4.6,-6.6,103.0,-0.3,91.4,0.0
COC(=O)Cn1ncc(N(C)Cc2ccccc2)c(Cl)c1=O,0.0,10.7,1.0,2.5,-1.9,/,/,/,/
Cc1cc(NC(=O)CN2C(=O)c3ccccc3S2(=O)=O)no1,-0.2,-3.3,-0.6,-2.4,-9.7,/,/,/,/
COC(=O)c1ccccc1NC(=S)N(Cc1ccc2c(c1)OCO2)Cc1cc2ccc(OC)cc2[nH]c1=O,6.4*,1.7,8.4,11.5,36.6,98.9,-0.1,96.0,0.0
CC(C)N(C(=O)CSc1nnc(-c2ccc3c(c2)OCO3)n1C)C(C)C,0.1,-8.0,-0.1,1.1,5.5,/,/,/,/
C=C(C)CSc1nnc(CCCCCNC(=O)OC(C)(C)C)o1,1.0*,17.1,-12.7,0.3,10.0,106.2,-0.2,97.7,-0.1

# Bioassay records deposited in PubChem BioAssay by several laboratories.
